Experimental data as given in ChEMBL document CHEMBL4330096, “Discovery of potent and selective 5-azaindazole inhibitors of leucine-rich repeat kinase 2 (LRRK2) - Part 1” (Bioorg Med Chem Lett, 2019).

Key:
[1] = Stability in human liver microsomes assessed as compound turnover rate measured after 40 mins; assay type: ADME, Microsome; conditions: read-out: Drug metabolism
Procedure, shortened: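 In vitro incubation of compound with liver microsomes: human (HLM) for 40 min, mouse (MLM) for 30 min. Reported as % turnover of parent compound.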

[2] = target: AMP-activated protein kinase, AMPK (Homo sapiens) (UniProt P54646+O43741+P54619+Q9UGJ0+Q9Y478+Q13131+Q9UGI9); test: Inhibition of AMPK (unknown origin) at 10 uM relative to control; assay type: protein-complex assay
Procedure, shortened: (§1)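 Single-point screen of each compound against a panel of 59 protein kinases, at 1 or 10 μM. The panel data are also summarised as a rescaled geometric mean selectivity score.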

[3] = target: Mitogen-activated protein kinase 3 (Homo sapiens) (UniProt P27361); test: Inhibition of ERK1 (unknown origin) at 10 uM relative to control; procedure, shortened: as §1
[4] = target: Mitogen-activated protein kinase 1 (Homo sapiens) (UniProt P28482); test: Inhibition of ERK2 (unknown origin) at 10 uM relative to control; procedure, shortened: as §1
[5] = target: Homeodomain-interacting protein kinase 2 (Homo sapiens) (UniProt Q9H2X6); test: Inhibition of HIPK2 (unknown origin) at 10 uM relative to control; procedure, shortened: as §1
[6] = target: T1, Inhibitor of nuclear factor kappa-B kinase subunit beta (Homo sapiens) (UniProt O14920); test: Inhibition of IKKb (unknown origin) at 10 uM relative to control; procedure, shortened: as §1
T1 sequence (whole entry): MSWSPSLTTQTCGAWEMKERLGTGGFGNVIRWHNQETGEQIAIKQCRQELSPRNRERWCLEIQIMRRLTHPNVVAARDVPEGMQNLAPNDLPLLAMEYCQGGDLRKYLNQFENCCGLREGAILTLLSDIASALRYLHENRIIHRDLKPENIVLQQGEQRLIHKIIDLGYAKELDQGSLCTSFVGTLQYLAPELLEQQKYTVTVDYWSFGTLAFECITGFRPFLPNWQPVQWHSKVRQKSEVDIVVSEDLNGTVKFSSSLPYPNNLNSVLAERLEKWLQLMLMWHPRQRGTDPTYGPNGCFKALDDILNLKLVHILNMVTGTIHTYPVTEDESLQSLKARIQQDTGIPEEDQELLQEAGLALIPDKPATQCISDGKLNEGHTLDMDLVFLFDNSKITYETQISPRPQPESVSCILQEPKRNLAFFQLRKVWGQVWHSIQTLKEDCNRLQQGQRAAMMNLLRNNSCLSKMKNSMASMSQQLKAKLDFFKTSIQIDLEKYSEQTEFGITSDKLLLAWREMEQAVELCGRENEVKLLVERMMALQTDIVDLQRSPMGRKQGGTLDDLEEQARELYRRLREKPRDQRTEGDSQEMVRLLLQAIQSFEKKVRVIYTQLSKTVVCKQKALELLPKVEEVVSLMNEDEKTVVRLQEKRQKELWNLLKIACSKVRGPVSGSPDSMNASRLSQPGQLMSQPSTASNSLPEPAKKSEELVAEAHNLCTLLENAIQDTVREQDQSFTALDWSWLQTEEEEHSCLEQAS

[7] = target: Insulin receptor-related protein (Homo sapiens) (UniProt P14616); test: Inhibition of IRR (unknown origin) at 10 uM relative to control; procedure, shortened: as §1
[8] = target: MAP/microtubule affinity-regulating kinase 3 (Homo sapiens) (UniProt P27448); test: Inhibition of MARK3 (unknown origin) at 10 uM relative to control
Procedure, shortened: (§2)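 Single-concentration screen of each compound against a 59-protein-kinase panel, run at 10 µM or 1 µM. Activity relative to control is shown as a heat map across the panel.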

[9] = target: Maternal embryonic leucine zipper kinase (Homo sapiens) (UniProt Q14680); test: Inhibition of MELK (unknown origin) at 10 uM relative to control; procedure, shortened: as §2
[10] = target: Dual specificity mitogen-activated protein kinase kinase 1 (Homo sapiens) (UniProt Q02750); test: Inhibition of MKK1 (unknown origin) at 10 uM relative to control; procedure, shortened: as §2
[11] = target: MAP kinase-interacting serine/threonine-protein kinase 2 (Homo sapiens) (UniProt Q9HBH9); test: Inhibition of MNK2 (unknown origin) at 10 uM relative to control; procedure, shortened: as §2
[12] = target: Serine/threonine-protein kinase pim-1 (Homo sapiens) (UniProt P11309); test: Inhibition of PIM1 (unknown origin) at 10 uM relative to control; procedure, shortened: as §2
[13] = organism: Homo sapiens; test: Inhibition of PKA (unknown origin) at 10 uM relative to control; procedure, shortened: as §2
[14] = target: Protein kinase C alpha type (Homo sapiens) (UniProt P17252); test: Inhibition of PKCa (unknown origin) at 10 uM relative to control; procedure, shortened: as §2
[15] = target: T2, MAP kinase-activated protein kinase 5 (Homo sapiens) (UniProt Q8IW41); test: Inhibition of PRAK (unknown origin) at 10 uM relative to control; procedure, shortened: as §2
T2 sequence (whole entry): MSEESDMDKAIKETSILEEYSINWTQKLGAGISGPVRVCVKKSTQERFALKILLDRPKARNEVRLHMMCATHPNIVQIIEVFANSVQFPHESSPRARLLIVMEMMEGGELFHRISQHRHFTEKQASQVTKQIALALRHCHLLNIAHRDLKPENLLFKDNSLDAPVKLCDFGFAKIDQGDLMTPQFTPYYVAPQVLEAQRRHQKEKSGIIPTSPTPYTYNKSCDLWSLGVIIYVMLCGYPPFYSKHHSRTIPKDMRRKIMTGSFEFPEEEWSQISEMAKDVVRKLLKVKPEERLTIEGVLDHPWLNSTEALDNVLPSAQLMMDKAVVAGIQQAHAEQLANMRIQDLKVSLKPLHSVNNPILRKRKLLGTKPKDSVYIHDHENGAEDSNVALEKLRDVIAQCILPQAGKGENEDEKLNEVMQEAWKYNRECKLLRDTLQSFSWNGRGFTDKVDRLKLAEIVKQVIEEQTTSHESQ

Chain of Homeodomain-interacting protein kinase 2 (Homo sapiens) (Q9H2X6 whole entry, looked up): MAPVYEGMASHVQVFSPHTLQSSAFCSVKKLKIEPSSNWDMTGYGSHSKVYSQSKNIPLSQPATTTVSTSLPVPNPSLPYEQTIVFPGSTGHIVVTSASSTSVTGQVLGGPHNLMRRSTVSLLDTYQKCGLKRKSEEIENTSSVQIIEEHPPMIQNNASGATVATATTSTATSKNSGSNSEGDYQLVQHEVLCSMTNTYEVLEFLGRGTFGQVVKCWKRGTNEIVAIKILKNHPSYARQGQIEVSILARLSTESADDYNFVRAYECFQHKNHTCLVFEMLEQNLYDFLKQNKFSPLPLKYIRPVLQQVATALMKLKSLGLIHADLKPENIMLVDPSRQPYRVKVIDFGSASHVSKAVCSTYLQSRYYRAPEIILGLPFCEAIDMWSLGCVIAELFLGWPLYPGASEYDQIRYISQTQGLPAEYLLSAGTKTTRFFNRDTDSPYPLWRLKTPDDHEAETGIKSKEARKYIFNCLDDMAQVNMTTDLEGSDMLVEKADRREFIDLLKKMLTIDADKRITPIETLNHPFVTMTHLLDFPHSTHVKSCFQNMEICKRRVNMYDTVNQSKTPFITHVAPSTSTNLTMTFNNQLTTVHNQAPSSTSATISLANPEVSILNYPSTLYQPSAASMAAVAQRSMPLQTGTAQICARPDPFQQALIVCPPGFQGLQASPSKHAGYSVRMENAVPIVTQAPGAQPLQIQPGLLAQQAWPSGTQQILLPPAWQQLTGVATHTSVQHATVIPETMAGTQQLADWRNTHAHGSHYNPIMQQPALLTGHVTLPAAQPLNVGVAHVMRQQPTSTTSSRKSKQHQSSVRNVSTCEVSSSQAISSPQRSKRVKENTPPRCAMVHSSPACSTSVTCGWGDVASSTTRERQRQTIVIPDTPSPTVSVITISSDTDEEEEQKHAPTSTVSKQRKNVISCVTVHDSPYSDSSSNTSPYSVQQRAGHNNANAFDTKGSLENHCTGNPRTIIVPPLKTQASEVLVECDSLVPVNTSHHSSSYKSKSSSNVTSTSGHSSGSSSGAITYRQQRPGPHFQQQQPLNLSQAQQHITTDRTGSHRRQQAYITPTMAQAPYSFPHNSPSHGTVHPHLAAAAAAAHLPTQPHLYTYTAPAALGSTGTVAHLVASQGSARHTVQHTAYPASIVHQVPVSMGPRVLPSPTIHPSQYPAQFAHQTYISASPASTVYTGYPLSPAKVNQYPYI
Chain of Dual specificity mitogen-activated protein kinase kinase 1 (Homo sapiens) (Q02750 whole entry): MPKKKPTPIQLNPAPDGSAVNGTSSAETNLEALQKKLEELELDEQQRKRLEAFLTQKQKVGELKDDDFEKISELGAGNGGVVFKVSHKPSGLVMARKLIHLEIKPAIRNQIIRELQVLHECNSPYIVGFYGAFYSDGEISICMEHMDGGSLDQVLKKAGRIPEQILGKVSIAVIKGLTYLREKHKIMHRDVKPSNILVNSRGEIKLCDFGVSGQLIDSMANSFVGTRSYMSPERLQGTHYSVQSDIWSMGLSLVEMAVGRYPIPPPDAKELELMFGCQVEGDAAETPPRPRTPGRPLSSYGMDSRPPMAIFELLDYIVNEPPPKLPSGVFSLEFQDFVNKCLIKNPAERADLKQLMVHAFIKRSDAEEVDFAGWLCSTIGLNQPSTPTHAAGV
Chain of Serine/threonine-protein kinase pim-1 (Homo sapiens) (P11309 whole entry, looked up): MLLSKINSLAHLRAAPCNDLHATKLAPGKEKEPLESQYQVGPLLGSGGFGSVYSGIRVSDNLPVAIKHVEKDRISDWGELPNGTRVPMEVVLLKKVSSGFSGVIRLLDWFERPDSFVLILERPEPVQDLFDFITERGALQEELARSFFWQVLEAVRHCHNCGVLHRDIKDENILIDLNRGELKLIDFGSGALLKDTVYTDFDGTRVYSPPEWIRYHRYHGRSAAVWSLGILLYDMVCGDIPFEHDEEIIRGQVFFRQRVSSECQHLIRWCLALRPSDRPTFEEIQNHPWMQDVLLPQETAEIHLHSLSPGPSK
Chain of Mitogen-activated protein kinase 3 (Homo sapiens) (P27361 whole entry): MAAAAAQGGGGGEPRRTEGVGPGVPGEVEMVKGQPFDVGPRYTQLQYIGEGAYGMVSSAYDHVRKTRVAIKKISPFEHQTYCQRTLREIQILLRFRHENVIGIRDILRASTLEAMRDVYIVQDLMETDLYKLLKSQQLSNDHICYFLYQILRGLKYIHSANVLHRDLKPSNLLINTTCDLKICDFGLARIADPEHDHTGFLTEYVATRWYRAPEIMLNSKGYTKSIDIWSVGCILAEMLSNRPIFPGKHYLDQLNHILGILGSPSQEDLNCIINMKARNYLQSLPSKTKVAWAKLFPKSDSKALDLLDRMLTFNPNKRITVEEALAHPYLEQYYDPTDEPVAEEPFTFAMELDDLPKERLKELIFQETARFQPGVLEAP
Chain of MAP/microtubule affinity-regulating kinase 3 (Homo sapiens) (P27448 whole entry, looked up): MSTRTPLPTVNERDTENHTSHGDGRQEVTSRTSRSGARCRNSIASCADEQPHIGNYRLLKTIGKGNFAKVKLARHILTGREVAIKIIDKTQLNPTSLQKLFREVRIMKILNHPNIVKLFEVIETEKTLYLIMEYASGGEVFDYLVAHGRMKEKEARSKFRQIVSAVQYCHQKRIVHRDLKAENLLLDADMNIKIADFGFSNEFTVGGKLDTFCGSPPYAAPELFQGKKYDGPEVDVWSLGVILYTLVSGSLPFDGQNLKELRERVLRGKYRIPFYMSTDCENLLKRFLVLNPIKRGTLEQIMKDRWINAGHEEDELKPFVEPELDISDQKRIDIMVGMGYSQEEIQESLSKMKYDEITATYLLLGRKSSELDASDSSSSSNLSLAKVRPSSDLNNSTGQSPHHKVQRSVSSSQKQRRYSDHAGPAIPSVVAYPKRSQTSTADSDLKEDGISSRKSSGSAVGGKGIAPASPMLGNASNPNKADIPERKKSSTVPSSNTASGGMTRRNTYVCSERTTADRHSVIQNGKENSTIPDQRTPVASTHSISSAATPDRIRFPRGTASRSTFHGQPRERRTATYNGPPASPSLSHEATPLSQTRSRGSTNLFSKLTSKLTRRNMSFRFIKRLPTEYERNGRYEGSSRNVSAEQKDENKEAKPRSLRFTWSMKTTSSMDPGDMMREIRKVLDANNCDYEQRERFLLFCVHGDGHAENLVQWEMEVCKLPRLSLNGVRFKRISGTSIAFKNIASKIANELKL
Chain of Mitogen-activated protein kinase 1 (Homo sapiens) (P28482 whole entry): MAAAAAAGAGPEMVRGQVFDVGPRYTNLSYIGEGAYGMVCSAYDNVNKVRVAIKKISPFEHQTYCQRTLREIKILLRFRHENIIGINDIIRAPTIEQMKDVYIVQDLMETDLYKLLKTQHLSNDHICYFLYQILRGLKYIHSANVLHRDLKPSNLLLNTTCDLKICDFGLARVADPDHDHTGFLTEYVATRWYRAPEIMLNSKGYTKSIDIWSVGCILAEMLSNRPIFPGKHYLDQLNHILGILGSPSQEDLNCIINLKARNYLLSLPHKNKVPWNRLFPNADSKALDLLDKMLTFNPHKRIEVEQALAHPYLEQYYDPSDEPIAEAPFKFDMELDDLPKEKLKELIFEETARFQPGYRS
Chain of Maternal embryonic leucine zipper kinase (Homo sapiens) (Q14680 whole entry, looked up): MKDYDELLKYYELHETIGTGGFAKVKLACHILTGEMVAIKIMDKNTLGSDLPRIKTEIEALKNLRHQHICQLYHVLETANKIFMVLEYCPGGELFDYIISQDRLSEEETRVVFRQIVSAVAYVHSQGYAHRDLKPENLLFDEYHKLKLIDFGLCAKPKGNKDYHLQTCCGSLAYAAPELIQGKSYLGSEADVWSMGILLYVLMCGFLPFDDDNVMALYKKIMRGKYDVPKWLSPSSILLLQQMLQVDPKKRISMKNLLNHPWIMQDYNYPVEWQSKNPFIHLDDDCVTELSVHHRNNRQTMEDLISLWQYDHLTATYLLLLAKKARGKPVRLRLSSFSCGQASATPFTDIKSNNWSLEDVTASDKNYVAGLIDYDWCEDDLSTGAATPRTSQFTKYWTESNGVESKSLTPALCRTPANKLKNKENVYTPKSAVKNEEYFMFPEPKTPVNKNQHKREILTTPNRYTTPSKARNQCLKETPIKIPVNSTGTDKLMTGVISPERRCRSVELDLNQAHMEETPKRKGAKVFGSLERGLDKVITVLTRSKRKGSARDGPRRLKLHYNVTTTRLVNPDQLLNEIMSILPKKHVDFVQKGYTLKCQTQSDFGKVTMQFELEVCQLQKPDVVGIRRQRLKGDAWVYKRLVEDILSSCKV

SMILES | metabolised at 40 min [1] [%] | inhibition [2] [%] | inhibition [3] [%] | inhibition [4] [%] | inhibition [5] [%] | inhibition [6] [%] | inhibition [7] [%] | inhibition [8] [%] | inhibition [9] [%] | inhibition [10] [%] | inhibition [11] [%] | inhibition [12] [%] | inhibition [13] [%] | inhibition [14] [%] | inhibition [15] [%]
Cc1n[nH]c2ccnc(OC3CCCCC3)c12 | 25 | 82 | 48 | 66 | 56 | 35 | 66 | 46 | 95 | 96 | 37 | 60 | 93 | 61 | 7
Cc1n[nH]c2ccnc(Nc3ccccc3F)c12 |  | 56 | 69 | 77 | 50 | 49 | 77 | 46 | 83 | 57 | 24 | 67 | 9 | 26 | 11
Cc1n[nH]c2ccnc(Nc3ccc4ncsc4c3)c12 |  |  |  | 24 |  |  |  | 36 |  |  |  |  |  |  | 10
c1cc(-c2n[nH]c3ccnc(OC4CCOCC4)c23)cc(N2CCOCC2)n1 | 43 |  |  |  |  |  |  |  |  |  |  |  |  |  | 
CC(C)n1cc(-c2n[nH]c3ccnc(OC4CCOCC4)c23)cn1 | 21 |  |  |  |  |  |  |  |  |  |  |  |  |  | 
Cc1n[nH]c2ccnc(NC3CCCCC3)c12 | 7 | 29 | 40 | 29 | 38 | 29 | 70 | 34 | 91 | 57 | 8 | 66 | 49 | 25 | 3
